Experimental data as given in ChEMBL document CHEMBL1134661, “N-Benzylpolyamines as vectors of boron and fluorine for cancer therapy and imaging: synthesis and biological evaluation” (J Med Chem, 2001).
Several values for one entry are separate records, joined by “and”; a condition that tells them apart may be missing. Equal values may be shown once.

Tests used:
Nucleic Acid [1] = assay: (§1) DNA binding affinity (conc to decrease the fluorescence of the ethidium bromide-DNA complex by 50%); format: nucleic-acid assay, Bos taurus
CHO [2] = assay: Compound was tested for accumulation in CHO cells by HPLC at 50 uM dose; format: functional, Cricetulus griseus
Procedure, shortened: (§2)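 CHO or polyamine-transport-deficient CHO-MG cells (proline 2 µg/mL added for CHO-MG), RPMI 1640 with 10% FCS, 37 °C, 5% CO2; seeded at 5 × 10⁴ cells/mL, derivative added 24 h later for 24 h; trypsin/EDTA harvest, three PBS washes, sonication in 0.2 N perchloric acid; derivative measured by ion-pair reversed-phase HPLC with o-phthalaldehyde/N-acetylcysteine fluorescence; per mg protein (Folin); mean ± SD.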

3LL cell line [3] = assay: Effect on the growth of 3LL cells was evaluated using an MTT assay at 48 hour incubation; format: functional, cell-based; conditions: Mus musculus
3LL cell line [4] = assay: Effect on the growth of 3LL cells was evaluated using an MTT assay at 72 hour incubation; format: functional, cell-based; conditions: Mus musculus
3LL cell line [5] = assay: Effect on the growth of 3LL cells by DFMO pretreatment at 48 hr incubation; format: functional, cell-based; conditions: Mus musculus
Procedure, shortened: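 3LL cells given 5 mM DFMO 24 h after seeding for a 24 h preincubation, then 48 h with spermidine or derivative; MTT readout; growth expressed relative to cells treated with DFMO only; mean ± SEM.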

3LL cell line [6] = assay: spermidine levels in 3LL cells after the treatment of 50 uM of Compound; format: functional, cell-based; conditions: Mus musculus
Procedure, shortened: (§3)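 3LL cells incubated 24 h with derivative, some after 24 h pretreatment with 5 mM DFMO; perchloric acid extracts analyzed for putrescine, spermidine and spermine by ion-pair reversed-phase HPLC with o-phthalaldehyde post-column fluorescence, normalized to protein (Folin); mean ± SD.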

3LL cell line [7] = assay: spermine levels in 3LL cells after the treatment of 50 uM of Compound; format: functional, cell-based; conditions: Mus musculus; procedure, shortened: as §3
CHO-MG [8] = assay: Compound was tested for accumulation in CHO-MG cells by HPLC at 50 uM dose; format: functional, Cricetulus griseus; procedure, shortened: as §2
3LL cell line [9] = assay: accumulation of compound in 3LL cells was measured without DFMO by HPLC at 50 uM dose; format: functional, Mus musculus
Procedure, shortened: (§4)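 3LL cells exposed 24 h to derivative, BSH or BPA, with or without prior 24 h incubation with 5 mM DFMO; intracellular drug measured by ion-pair reversed-phase HPLC with o-phthalaldehyde fluorescence, or cellular boron by ICP-AES, per mg protein; mean ± SD; Student's t-test, p < 0.01.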

3LL cell line [10] = assay: accumulation of compound in 3LL cells was measured with DFMO by HPLC at 50 uM dose; format: functional, Mus musculus; procedure, shortened: as §4
[11] = Compound was tested for accumulation of (50 uM) boronated polyamines in rat C6 glioblastoma cells; format: functional
Procedure, shortened: (§5)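 Rat C6, human U251 glioblastoma or murine B16 melanoma cells exposed 24 h to 50 µM boron-containing derivative, either directly or after 24 h preincubation with 5 mM DFMO; washed cells sonicated in 0.2 N perchloric acid, derivative quantified by ion-pair reversed-phase HPLC with o-phthalaldehyde fluorescence detection, normalized to protein; mean ± SD.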

[12] = Compound was tested for accumulation of (50 uM) boronated polyamines in murine B16 melanoma cells; format: functional; procedure, shortened: as §5
3LL cell line [13] = assay: accumulation of compound in 3LL cells was measured without DFMO by HPLC at 250 uM dose; format: functional, Mus musculus; procedure, shortened: as §4
3LL cell line [14] = assay: accumulation of compound in 3LL cells was measured with DFMO by HPLC at 250 uM dose; format: functional, Mus musculus; procedure, shortened: as §4
CHO-MG [15] = assay: Compound was tested for accumulation in CHO-MG cells by HPLC at 250 uM dose; format: functional, Cricetulus griseus; procedure, shortened: as §2
Nucleic Acid [16] = assay: as §1; format: nucleic-acid assay
CHO [17] = assay: Compound was tested for accumulation in CHO cells by HPLC at 250 uM dose; format: functional, Cricetulus griseus; procedure, shortened: as §2
U-251 = assay: Compound was tested for accumulation of (50 uM) boronated polyamines in human U251 glioblastoma cells; format: functional; procedure, shortened: as §5
3LL cell line [18] = assay: accumulation of compound in 3LL cells was measured with DFMO by ICP-AES at 50 uM dose; format: functional, Mus musculus; procedure, shortened: as §4
3LL cell line [19] = assay: accumulation of compound in 3LL cells was measured without DFMO by ICP-AES at 50 uM dose; format: functional, Mus musculus; procedure, shortened: as §4
CHO [20] = assay: Compound was tested for accumulation in CHO cells by HPLC at 10 uM dose; format: functional, Cricetulus griseus; procedure, shortened: as §2
3LL cell line [21] = assay: accumulation of compound in 3LL cells was measured without DFMO by HPLC at 10 uM dose; format: functional, Mus musculus; procedure, shortened: as §4
3LL cell line [22] = assay: accumulation of compound in 3LL cells was measured without DFMO by HPLC at 1 uM dose; format: functional, Mus musculus; procedure, shortened: as §4
3LL cell line [23] = assay: spermine levels in 3LL cells after the treatment of 1 uM of Compound; format: functional, cell-based; conditions: Mus musculus; procedure, shortened: as §3
3LL cell line [24] = assay: accumulation of compound in 3LL cells was measured with DFMO by HPLC at 1 uM dose; format: functional, Mus musculus; procedure, shortened: as §4
3LL cell line [25] = assay: spermine levels in 3LL cells after the treatment of 250 uM of Compound; format: functional, cell-based; conditions: Mus musculus; procedure, shortened: as §3
3LL cell line [26] = assay: accumulation of compound in 3LL cells was measured with DFMO by HPLC at 10 uM dose; format: functional, Mus musculus; procedure, shortened: as §4
3LL cell line [27] = assay: spermidine levels in 3LL cells after the treatment of 250 uM of Compound; format: functional, cell-based; conditions: Mus musculus; procedure, shortened: as §3

| SMILES | IC50 (Nucleic Acid [1]) [µM] | Accumulation (CHO [2]) | IC50 (3LL cell line [3]) [µM] | IC50 (3LL cell line [4]) [µM] | IC50 (3LL cell line [5]) [µM] | Level (nM (mg of protein)-1) (3LL cell line [6]) | Level (nM (mg of protein)-1) (3LL cell line [7]) | Activity (3LL cell line [9]) [nmol/mg protein] | Activity (3LL cell line [10]) | Accumulation [12] | Activity (3LL cell line [13]) | Activity (3LL cell line [14]) | Accumulation (CHO-MG [15]) | Accumulation (CHO [17]) | Accumulation (U-251) | Activity (3LL cell line [18]) | Activity (3LL cell line [19]) | Activity (3LL cell line [21]) | other results |
| --- | --- | --- | --- | --- | --- | --- | --- | --- | --- | --- | --- | --- | --- | --- | --- | --- | --- | --- | --- |
| NCCCCNCCCN [SPERMIDINE] | 98 | – | – | – | – | – | – | – | – | – | – | – | – | – | – | – | – | – | – |
| Cl.NCCCCNCc1ccccc1 | 3110 | 0.4 nM (mg of protein)-1 | 993 | 604 | > 50 | 0.89 | 5.79 | 0.34 | 1.03 nM (mg of protein)-1 | – | – | – | – | – | – | – | – | – | Accumulation (CHO-MG [8]): 0.1 nM (mg of protein)-1 |
| CC1(C)COB(c2ccc(CN(CCCN)CCCCN)cc2)OC1.Cl | – | – | > 1000 | > 1000 | > 10 | 8.92 | 7.4 | 2.6 | 0.98 nM (mg of protein)-1 | 0.92 nM (mg of protein)-1 and 0.45 nM (mg of protein)-1 | 3.35 nM (mg of protein)-1 | 2.55 nM (mg of protein)-1 | 3.84 nM (mg of protein)-1 | 5.05 nM (mg of protein)-1 | 2.12 nM (mg of protein)-1 and 1.79 nM (mg of protein)-1 | 1.83 nM (mg of protein)-1 | 3.46 nM (mg of protein)-1 | – | Accumulation [11]: 2.92 nM (mg of protein)-1 and 2.5 nM (mg of protein)-1; IC50 (Nucleic Acid [16]): 102 µM |
| Cl.NCCCCNCCCNCc1ccc(F)cc1 | 341 | – | 4.7 | 2.3 | 0.5 | – | – | – | – | – | – | – | – | – | – | – | – | 12.87 nM (mg of protein)-1 | Accumulation (CHO [20]): 9.4 nM (mg of protein)-1; Activity (3LL cell line [22]): 5.51 nM (mg of protein)-1; Level (nM (mg of protein)-1) (3LL cell line [23]): 8.25; Activity (3LL cell line [24]): 12.19 nM (mg of protein)-1 |
| Cl.NCCCCNCCCNCc1ccc(B(O)O)cc1 | 37 | 4.78 nM (mg of protein)-1 | 824 | 400 | > 1 | 0.14 | 7.25 | – | 4.18 nM (mg of protein)-1 | 4.75 nM (mg of protein)-1 and 9.26 nM (mg of protein)-1 | – | – | – | – | 1.65 nM (mg of protein)-1 | 5.68 nM (mg of protein)-1 | 2.7 nM (mg of protein)-1 | – | Activity [11]: 1.63 nM (mg of protein)-1; Drug (3LL cell line [9]): 2.01 nM (mg of protein)-1 |
| Cl.NCCCCN(CCCN)Cc1ccccc1 | 310 | – | > 1000 | > 1000 | > 100 | – | – | 4.92 | 6.92 nM (mg of protein)-1 | – | 6.11 nM (mg of protein)-1 | 5.46 nM (mg of protein)-1 | 5.55 nM (mg of protein)-1 | 13.64 nM (mg of protein)-1 | – | – | – | 2.59 nM (mg of protein)-1 | Level (nM (mg of protein)-1) (3LL cell line [25]): 8.64; Activity (3LL cell line [26]): 5.52 nM (mg of protein)-1; Level (nM (mg of protein)-1) (3LL cell line [27]): 4.15 |
